{"source": "paper PMC4143594", "about": "(Clinical Drug Investigation, 2014)", "key": {"[1]": {"settings": "cited from earlier work"}, "[2]": {"type": "in vivo, healthy subjects (human)", "settings": "for C max,IDeg,SD, mean estimate: serum, ELISA", "how_it_was_run": "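Fasted healthy adults (n=20) in a randomised, open-label, complete crossover received single SC doses of 0.4 U/kg, 13–21 days apart. Dosing was by syringe into a lifted skinfold of anterior thigh, lower abdominal wall or outer deltoid, each followed by a 24-h euglycaemic clamp (4.5 mmol/L). Serum was sampled over 120 h and assayed by compound-specific sandwich ELISA (LLOQ 20 pmol/L).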"}, "[3]": {"assay": "24-h euglycaemic clamp after a single SC dose", "type": "in vivo, healthy subjects (human)"}, "[4]": {"settings": "single SC dose 0.4 U/kg in abdomen, 20 evaluations"}, "[5]": {"settings": "single SC dose 0.4 U/kg in deltoid, 20 evaluations"}, "[6]": {"settings": "single SC dose 0.4 U/kg in thigh, 19 evaluations"}, "[7]": {"settings": "single SC dose 0.4 U/kg, ANOVA of log-transformed AUC"}, "[8]": {"settings": "single SC dose 0.4 U/kg, ANOVA of log-transformed values"}}, "note": "Like-named read-outs stand apart in the source and are kept apart here.", "data": [{"substance": "insulin glargine", "values": [{"measurement": "Half-life after SC administration", "setting": "[1]", "result": 12, "unit": "h"}]}, {"substance": "insulin detemir", "values": [{"measurement": "AUC higher following SC injection in abdomen or deltoid than in thigh", "setting": "[1]", "result": "approximately 10%"}]}, {"substance": "insulin degludec", "values": [{"measurement": "Maximum concentration (C max,IDeg,SD) higher in deltoid or abdomen than in thigh", "setting": "[2]; single SC dose 0.4 U/kg", "result": "23–27%"}, {"measurement": "C max,IDeg,SD, mean estimate", "setting": "[2]; [4]", "result": "2,388 pmol/L"}, {"measurement": "C max,IDeg,SD, mean estimate", "setting": "[2]; [5]", "result": "2,462 pmol/L"}, {"measurement": "C max,IDeg,SD, mean estimate", "setting": "[2]; [6]", "result": "1,938 pmol/L"}, {"measurement": "AUCIDeg,0–120h,SD mean ratio [95 % CI], abdomen vs. deltoid", "setting": "[2]; [7]", "result": "1.01 [0.96–1.06]"}, {"measurement": "AUCIDeg,0–120h,SD mean ratio [95 % CI], abdomen vs. thigh", "setting": "[2]; [7]", "result": "1.07 [1.03–1.11]"}, {"measurement": "AUCIDeg,0–120h,SD mean ratio [95 % CI], deltoid vs. thigh", "setting": "[2]; [7]", "result": "1.06 [1.01–1.10]"}, {"measurement": "C max,IDeg,SD mean ratio [95 % CI], abdomen vs. deltoid", "setting": "[2]; [8]", "result": "0.97 [0.84–1.12]"}, {"measurement": "C max,IDeg,SD mean ratio [95 % CI], abdomen vs. thigh", "setting": "[2]; [8]", "result": "1.23 [1.07–1.42]"}, {"measurement": "C max,IDeg,SD mean ratio [95 % CI], deltoid vs. thigh", "setting": "[2]; [8]", "result": "1.27 [1.08–1.49]"}, {"measurement": "GIRmax,SD, mean estimate", "setting": "[3]; [4]", "result": "3.0 mg/(kg·min)"}, {"measurement": "GIRmax,SD, mean estimate", "setting": "[3]; [5]", "result": "3.0 mg/(kg·min)"}, {"measurement": "GIRmax,SD, mean estimate", "setting": "[3]; [6]", "result": "2.7 mg/(kg·min)"}, {"measurement": "Time to reach steady state", "setting": "[1]; once-daily injections", "result": "2 to 3", "unit": "days"}]}]}
